Bioassay records: PubChem, The Scripps Research Institute Molecular Screening Center
Compounds with a hit are over-represented: about 3.1% of the library has one in this group of screens.
ABHD5-PLIN5 inh – inhibitors of human ABHD5-perilipin-5 interaction; Q00G26+Q8WTS1; Split G. princeps luciferase complementation, luminescence, 4 h; inhibition, % at 4 µM; 360,000 tested, 0.78% active; AID 602281;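 active = inhibition above the mean inhibition across every tested compound plus 3 SD, cut at about 22% in these data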
Target sequence (Q00G26 whole entry, looked up): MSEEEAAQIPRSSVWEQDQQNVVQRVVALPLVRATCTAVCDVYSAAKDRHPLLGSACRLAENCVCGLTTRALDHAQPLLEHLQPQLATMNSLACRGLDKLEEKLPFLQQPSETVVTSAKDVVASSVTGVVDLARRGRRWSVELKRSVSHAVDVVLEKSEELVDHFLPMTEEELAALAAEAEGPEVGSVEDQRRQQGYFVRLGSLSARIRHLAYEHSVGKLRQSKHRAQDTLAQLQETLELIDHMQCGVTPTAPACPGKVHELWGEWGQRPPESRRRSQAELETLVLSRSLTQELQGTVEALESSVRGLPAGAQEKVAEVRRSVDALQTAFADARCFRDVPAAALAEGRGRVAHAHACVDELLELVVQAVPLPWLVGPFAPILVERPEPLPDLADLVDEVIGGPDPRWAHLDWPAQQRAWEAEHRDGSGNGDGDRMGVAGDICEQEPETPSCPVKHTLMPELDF
Target sequence (Q8WTS1 whole entry, looked up): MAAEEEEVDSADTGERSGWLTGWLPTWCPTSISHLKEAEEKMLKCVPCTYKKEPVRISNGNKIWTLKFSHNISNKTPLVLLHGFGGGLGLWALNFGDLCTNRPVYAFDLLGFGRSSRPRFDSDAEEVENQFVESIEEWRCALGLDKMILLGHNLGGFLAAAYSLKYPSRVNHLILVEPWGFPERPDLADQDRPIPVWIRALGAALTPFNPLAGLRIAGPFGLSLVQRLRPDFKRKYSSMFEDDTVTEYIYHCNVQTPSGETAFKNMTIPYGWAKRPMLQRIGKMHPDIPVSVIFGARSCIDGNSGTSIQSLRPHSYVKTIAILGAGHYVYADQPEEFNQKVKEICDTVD
LEDGF integ inh – blocks HIV-1 LEDGF/p75-dependent DNA integration | TR-FRET IN-LEDGF/p75 DNA integration, Eu/Cy5 | inhibition, % at 3.7 µM | 370,000 tested, 0.64% active;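 active = inhibition above the screen-wide mean plus 3 SD, cut at about 13% in these data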;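 note: signal is the Cy5 over europium emission ratio at 671 and 618 nm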
PRMT1 FP inh – inhibitors of human PRMT1. recombinant PRMT1, activity-based probe fluorescence polarization. inhibition, % at 2.79 µM. 370,000 tested, 1.3% active. AID 652257;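 active = inhibition above about 21% made by adding two undisclosed values, limit read from the data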
RBBP9 inhibitor – blocks human serine hydrolase RBBP9 | O75884 | recombinant RBBP9, FP-Rh probe fluorescence polarization | AID 1515 | 220,000 tested, 0.2% active | inhibition, % at 7.94 µM;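 active = inhibition above the campaign mean of all tested compounds plus 3 SD, cut at about 14% in these data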
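Controls: DMSO-treated enzyme wells and wells lacking RBBP9 | Material: RBBP9 protein | Technique: Fluorescence polarization | Replication: Single well per compound, no replicates | Buffer or medium: Tris-NaCl-Pluronic buffer, pH 8.0 | Timing: 30 min compound preincubation, 45 min probe labeling, 25 °C | Read-out basis: Percent inhibition from mP, scaled between DMSO and no-protein wells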
MBD2 DNA inh – inhibitors of human MBD2 binding to methylated oligonucleotide. TR-FRET. AID 686964. inhibition, % at 4.4 µM. 370,000 tested, 0.31% active; in the data active = inhibition above about 13%
UHRF1 binding – human UHRF1 methylated DNA binding inhibitors; Q96T88; UHRF1 binding to methylated oligo, TR-FRET; inhibition, % at 4.4 µM; 370,000 tested, 0.75% active;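 note: UHRF1 SRA domain binding a hemimethylated CpG hairpin DNA probe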
UHRF1 ctr MBD2 – counter-screen for MBD2 inhibitors: human UHRF1 methylated DNA binding inhibitors. UHRF1 binding to methylated oligonucleotide, TR-FRET. shares compounds with MBD2 DNA inh. 1,000 tested, 25% active. inhibition, % at 4.4 µM;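 note: UHRF1 SRA domain binding a labeled hemimethylated CpG hairpin DNA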
MBD2 confirm – MBD2-DBD methyl-DNA binding inhibition, TR-FRET confirmation; shares compounds with MBD2 DNA inh; TR-FRET MBD2-DBD binding to methylated oligonucleotide; inhibition, % at 4.4 µM; 1,000 tested, 26% active; AID 720531; in the data active = inhibition above about 14%
A number is an active result. Cut-off read from the data, not from the text of the source, unless noted: active = inhibition above about 21%; inactive = the rest.

What do the screens show for `COC(=O)C1CN(Cc2ccc(C)cc2)CCS(=O)(=O)N1Cc1cn(Cc2ccccc2)nn1` (stereo not drawn)?
LEDGF integ inh: inactive; PRMT1 FP inh: inactive; MBD2 DNA inh: inactive; UHRF1 binding: inactive

How did O=C(NC(=S)Nc1ccccc1[N+](=O)[O-])c1ccccc1Cl do in these assays?
ABHD5-PLIN5 inh: inactive; LEDGF integ inh: inactive; PRMT1 FP inh: inactive; RBBP9 inhibitor: inactive; MBD2 DNA inh: inactive; UHRF1 binding: inactive

How did Cn1c(SCc2ccc(Cl)cc2)nnc1-c1ccc2nonc2c1 do in these assays?
ABHD5-PLIN5 inh: inactive; LEDGF integ inh: inactive; PRMT1 FP inh: inactive; RBBP9 inhibitor: inactive; MBD2 DNA inh: 21; UHRF1 binding: inactive; UHRF1 ctr MBD2: inactive; MBD2 confirm: inactive

How did CC(=O)Nc1sc2c(c1-c1nc3ccccc3s1)CCCNC2 do in these assays?
LEDGF integ inh: inactive; PRMT1 FP inh: inactive; MBD2 DNA inh: 21; UHRF1 binding: inactive; UHRF1 ctr MBD2: inactive; MBD2 confirm: 32

What do the screens show for `Cc1ccc(C(=O)O)cc1-c1ccc(/C=C2/NC(=O)N(c3ccccc3)C2=O)o1`?
ABHD5-PLIN5 inh: inactive; LEDGF integ inh: inactive; PRMT1 FP inh: inactive; RBBP9 inhibitor: inactive; MBD2 DNA inh: 14; UHRF1 binding: 43; UHRF1 ctr MBD2: 30; MBD2 confirm: inactive

Results for CC(C)(C)NC(=O)NC(=O)CSc1nnc(COc2ccccc2Cl)o1 ?
ABHD5-PLIN5 inh: inactive; LEDGF integ inh: inactive; PRMT1 FP inh: inactive; RBBP9 inhibitor: inactive; MBD2 DNA inh: 21; UHRF1 binding: 31; UHRF1 ctr MBD2: inactive; MBD2 confirm: inactive

Results for COC(=O)[C@H](C(C)C)N1Cc2nnn(Cc3ccc(C)cc3)c2-c2ccccc2S1(=O)=O ?
LEDGF integ inh: inactive; PRMT1 FP inh: inactive; MBD2 DNA inh: inactive; UHRF1 binding: inactive

How did C#CCCC(=O)O[C@H]1CCC[C@@]2(C(=O)N(Cc3ccccc3)c3ccccc32)[C@H]1NC(=O)CCc1ccccc1 do in these assays?
LEDGF integ inh: inactive; PRMT1 FP inh: inactive; MBD2 DNA inh: inactive; UHRF1 binding: inactive

What do the screens show for `CC(COc1ccc(Cl)cc1)CN1CCC(C(O)(c2ccccc2)c2ccccc2)CC1` (stereo not drawn)?
LEDGF integ inh: inactive; PRMT1 FP inh: inactive; MBD2 DNA inh: inactive; UHRF1 binding: inactive

How did Cc1c(C(=O)NCc2ccco2)oc2ccc(Br)cc12 do in these assays?
ABHD5-PLIN5 inh: inactive; LEDGF integ inh: inactive; PRMT1 FP inh: inactive; MBD2 DNA inh: inactive; UHRF1 binding: inactive

Results for CC1(C)Oc2ccc(C(=O)NCCCN3CCCC3)cc2NC1=O ?
LEDGF integ inh: inactive; PRMT1 FP inh: inactive; MBD2 DNA inh: inactive; UHRF1 binding: inactive

What do the screens show for `Cc1cc2cc3c(cc2n2c(SCC(=O)Nc4nc(-c5ccccc5)cs4)nnc12)OCO3`?
LEDGF integ inh: inactive; PRMT1 FP inh: inactive; MBD2 DNA inh: inactive; UHRF1 binding: inactive

How did Cc1ccc(S(=O)(=O)N(C)C)cc1NC(=O)CCc1ccccc1 do in these assays?
ABHD5-PLIN5 inh: inactive; LEDGF integ inh: inactive; PRMT1 FP inh: inactive; RBBP9 inhibitor: inactive; MBD2 DNA inh: 21; UHRF1 binding: inactive; UHRF1 ctr MBD2: inactive; MBD2 confirm: inactive

Results for COC(=O)c1ccc(CSc2nc3c(c(=O)[nH]2)CCC3)cc1 ?
ABHD5-PLIN5 inh: inactive; LEDGF integ inh: inactive; PRMT1 FP inh: inactive; MBD2 DNA inh: 14.5; UHRF1 binding: inactive; UHRF1 ctr MBD2: inactive; MBD2 confirm: inactive

How did COc1ccc(CN2CCN(Cc3ccc(C)cc3)CC2)c(OC)c1 do in these assays?
ABHD5-PLIN5 inh: inactive; LEDGF integ inh: inactive; PRMT1 FP inh: inactive; MBD2 DNA inh: 32; UHRF1 binding: inactive; UHRF1 ctr MBD2: inactive; MBD2 confirm: inactive

What do the screens show for `O=C(CSc1nnc(COc2ccccc2)n1-c1ccc(Cl)cc1)Nc1ccc2c(c1)OCCO2`?
LEDGF integ inh: inactive; PRMT1 FP inh: inactive; MBD2 DNA inh: inactive; UHRF1 binding: inactive

Results for CN(Cc1c(O)ccc2c1oc(=O)c1ccccc12)C1CCCCC1 ?
ABHD5-PLIN5 inh: inactive; LEDGF integ inh: inactive; PRMT1 FP inh: inactive; RBBP9 inhibitor: inactive; MBD2 DNA inh: 20.0; UHRF1 binding: inactive; UHRF1 ctr MBD2: inactive; MBD2 confirm: inactive

How did COc1ccc(S(=O)(=O)N2CCN(C(=O)C3COc4ccccc4O3)CC2)cc1 (stereo not drawn) do in these assays?
ABHD5-PLIN5 inh: inactive; LEDGF integ inh: inactive; PRMT1 FP inh: inactive; MBD2 DNA inh: 25.7; UHRF1 binding: 29.3; UHRF1 ctr MBD2: 74.7; MBD2 confirm: 70.2

What do the screens show for `O=C(C1CCN(c2ncnc3c2sc2cccc(F)c23)CC1)N1CCN(Cc2ccccc2)CC1`?
LEDGF integ inh: inactive; PRMT1 FP inh: inactive; MBD2 DNA inh: inactive; UHRF1 binding: inactive

How did COC(C(=O)N1CCC(CCC(=O)Nc2ccccc2)CC1)c1ccccc1 (stereo not drawn) do in these assays?
ABHD5-PLIN5 inh: inactive; LEDGF integ inh: inactive; PRMT1 FP inh: inactive; MBD2 DNA inh: 15; UHRF1 binding: 27; UHRF1 ctr MBD2: inactive; MBD2 confirm: inactive

Results for Cc1ccc(C(=O)CC(C(=O)O)n2cncn2)cc1 (stereo not drawn) ?
ABHD5-PLIN5 inh: inactive; LEDGF integ inh: inactive; PRMT1 FP inh: inactive; MBD2 DNA inh: 41.0; UHRF1 binding: inactive; UHRF1 ctr MBD2: inactive; MBD2 confirm: inactive

How did Cc1cc(C(=O)N2CCOCC2)c(C)o1 do in these assays?
ABHD5-PLIN5 inh: inactive; LEDGF integ inh: inactive; PRMT1 FP inh: inactive; RBBP9 inhibitor: inactive; MBD2 DNA inh: 15.4; UHRF1 binding: 21.7; UHRF1 ctr MBD2: inactive; MBD2 confirm: inactive

What do the screens show for `O=Cc1c(NCc2ccccc2F)c2ccccc2[nH]c1=O`?
ABHD5-PLIN5 inh: inactive; LEDGF integ inh: inactive; PRMT1 FP inh: inactive; MBD2 DNA inh: inactive; UHRF1 binding: inactive

How did COc1cccc(CNC(=O)C2(C)Oc3ccccc3NC2=O)c1 (stereo not drawn) do in these assays?
ABHD5-PLIN5 inh: inactive; LEDGF integ inh: inactive; PRMT1 FP inh: inactive; RBBP9 inhibitor: inactive; MBD2 DNA inh: 60.8; UHRF1 binding: inactive; UHRF1 ctr MBD2: inactive; MBD2 confirm: inactive

Results for CC(=O)c1cc(-c2ccc(F)cc2)n(CCC(=O)NC(C)(C)C)c1C ?
ABHD5-PLIN5 inh: inactive; LEDGF integ inh: 15; PRMT1 FP inh: inactive; RBBP9 inhibitor: inactive; MBD2 DNA inh: 36; UHRF1 binding: 83; UHRF1 ctr MBD2: inactive; MBD2 confirm: inactive

Results for O=C(NNc1nc2ccccc2s1)Nc1ccc(F)cc1 ?
ABHD5-PLIN5 inh: inactive; LEDGF integ inh: inactive; PRMT1 FP inh: inactive; RBBP9 inhibitor: inactive; MBD2 DNA inh: inactive; UHRF1 binding: inactive
